From ChEMBL document CHEMBL4813988, “Design and synthesis of N-(3-sulfamoylphenyl)amides as Trypanosoma brucei leucyl-tRNA synthetase inhibitors” (Eur J Med Chem, 2021)

Tested on: Trypanosoma brucei
Assay: Potency index, ratio of IC50 of ZCL539 to IC50 of compound for inhibition of Trypanosoma brucei LeuRS expressed in Escherichia coli BL21 (DE3)-RIPL cells preincubated for 20 mins in presence of [14C]leucine followed by incubation with ATP for 15 mins by liquid scintillation counting method
Conditions: time 35.0 min

Row | Compound | Ratio IC50
1 | CC(C)C[C@H](N)C(=O)NS(=O)(=O)c1cccc(NC(=O)c2ccc(OCc3ccccc3)cc2)c1 | 700
2 | COc1ccc(C(=O)Nc2cccc(S(=O)(=O)NC(=O)[C@@H](N)CC(C)C)c2)cc1 | > 700

Tested on: Trypanosoma brucei brucei
Assay: Antitrypanosomal activity against bloodstream form of Trypanosoma brucei brucei 221 assessed as parasite growth inhibition incubated for 72 hrs by resazurin staining based assay
Assay type: functional, organism-based
Conditions: Trypanosoma brucei, 221, 72 h
In short: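 Trypanosomes kept in log phase in complete HMI-11 by subculture every 2-3 days, counted by hemocytometer, plated at final 1.0 × 10⁵/mL with serially DMSO-diluted compound (final 0.4% DMSO), triplicate wells. 72 h at 37 °C, 5% CO₂; resazurin added, further 5 h. Fluorescence ex 544/em 590 nm; triplicates averaged, IC₅₀ from sigmoidal dose-response fit.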

Row | Compound | IC50
3 | N=C(N)c1ccc(OCCCCCOc2ccc(C(=N)N)cc2)cc1 [PENTAMIDINE] | 9 ng/mL
4 | Cc1ccc(C(=O)Nc2ccc(S(=O)(=O)O)c3cc(S(=O)(=O)O)cc(S(=O)(=O)O)c23)cc1NC(=O)c1cccc(NC(=O)Nc2cccc(C(=O)Nc3cc(C(=O)Nc4ccc(S(=O)(=O)O)c5cc(S(=O)(=O)O)cc(S(=O)(=O)O)c45)ccc3C)c2)c1 [SURAMIN] | 7 ng/mL
5 | CC(C)C[C@H](N)C(=O)NS(=O)(=O)c1cccc(NC(=O)c2ccc(OCc3ccccc3)cc2)c1 | 69.8 µM

Tested on: not listed separately
Assay: Inhibition of Trypanosoma brucei LeuRS expressed in Escherichia coli BL21 (DE3)-RIPL cells preincubated for 20 mins in presence of [14C]leucine followed by incubation with ATP for 15 mins by liquid scintillation counting method
Conditions: not given

Row | Compound | IC50 [µM]
6 | CC(C)C[C@H](N)C(=O)NS(=O)(=O)c1ccc(NC(=O)c2ccccc2)cc1 | 96
7 | CC(C)C[C@H](N)C(=O)NS(=O)(=O)c1cccc(NC(=O)c2cccc(-c3ccccc3)c2)c1 | 3.6
8 | CC(C)C[C@H](N)C(=O)NS(=O)(=O)c1cccc(NC(=O)c2ccccc2[N+](=O)[O-])c1 | 11.5
9 | CC(C)C[C@H](N)C(=O)NS(=O)(=O)c1ccc(NC(=O)c2ccc(Cl)cc2)cc1 | 116
10 | CC(C)C[C@H](N)C(=O)NS(=O)(=O)c1cccc(NC(=O)c2cccc([N+](=O)[O-])c2)c1 | 8.6
11 | COc1ccc(-c2cccc(C(=O)Nc3cccc(S(=O)(=O)NC(=O)[C@@H](N)CC(C)C)c3)c2)cc1 | 1.8
12 | COc1cccc(-c2cccc(C(=O)Nc3cccc(S(=O)(=O)NC(=O)[C@@H](N)CC(C)C)c3)c2)c1 | 3.6
13 | COc1ccc(C(=O)Nc2cccc(S(=O)(=O)NC(=O)[C@@H](N)CC(C)C)c2)cc1OC | 0.66
14 | Cc1ccccc1C(=O)Nc1cccc(S(=O)(=O)NC(=O)[C@@H](N)CC(C)C)c1 | 14.3
15 | CC(C)C[C@H](N)C(=O)NS(=O)(=O)c1cccc(NC(=O)c2ccco2)c1 | 3.7
16 | CCCCOc1ccc(C(=O)Nc2cccc(S(=O)(=O)NC(=O)[C@@H](N)CC(C)C)c2)cc1 | 0.8
17 | CCOc1ccc(C(=O)Nc2cccc(S(=O)(=O)NC(=O)[C@@H](N)CC(C)C)c2)cc1 | 0.5
18 | CC(C)C[C@H](N)C(=O)NS(=O)(=O)c1cccc(NC(=O)c2ccc(F)cc2)c1 | 6.4
19 | CC(C)C[C@H](N)C(=O)NS(=O)(=O)c1cccc(NC(=O)c2ccccc2)c1 | 9.4
20 | Cc1ccc(C(=O)Nc2cccc(S(=O)(=O)NC(=O)[C@@H](N)CC(C)C)c2)cc1 | 14
21 | CC(C)C[C@H](N)C(=O)NS(=O)(=O)c1ccc(NC(=O)c2cccc(Cl)c2)cc1 | 42.8
22 | CC(C)C[C@H](N)C(=O)NS(=O)(=O)c1cccc(NC(=O)c2ccc(-c3ccccc3)cc2)c1 | 5.8
23 | CC(C)C[C@H](N)C(=O)NS(=O)(=O)c1cccc(NC(=O)c2ccc(OCc3ccccc3)cc2)c1 | 0.25
24 | CC(C)C[C@H](N)C(=O)NS(=O)(=O)c1ccc(NC(=O)c2cccc([N+](=O)[O-])c2)cc1 | > 1000

Row | Compound | IC50 [µM]
25 | COc1cc(C(=O)Nc2cccc(S(=O)(=O)NC(=O)[C@@H](N)CC(C)C)c2)cc(OC)c1OC | 1.48
26 | CC(C)C[C@H](N)C(=O)NS(=O)(=O)c1cccc(NC(=O)OCc2ccccc2)c1 | 4
27 | CC(C)C[C@H](N)C(=O)NS(=O)(=O)c1cccc(NC(=O)c2ccc(Oc3ccccc3)cc2)c1 | 1.3
28 | CC(C)C[C@H](N)C(=O)NS(=O)(=O)c1cccc(NC(=O)c2ccc([N+](=O)[O-])cc2)c1 | 14.7
29 | CC(C)C[C@H](N)C(=O)NS(=O)(=O)c1cccc(NC(=O)c2ccc(OC(C)C)cc2)c1 | 3.9
30 | COc1ccc(C(=O)Nc2cccc(S(=O)(=O)NC(=O)[C@@H](N)CC(C)C)c2)cc1 | 0.24
31 | CC(C)C[C@H](N)C(=O)NS(=O)(=O)c1ccc(NC(=O)c2ccc(Br)cc2)cc1 | 31.2
32 | CC(C)C[C@H](N)C(=O)Nc1ccc(S(=O)(=O)NC(=O)[C@@H](N)CC(C)C)cc1 | 107
33 | Cc1ccc(C(=O)Nc2ccc(S(=O)(=O)NC(=O)[C@@H](N)CC(C)C)cc2)cc1 | 39.1
34 | CC(C)C[C@H](N)C(=O)NS(=O)(=O)c1cccc(NC(=O)c2ccc(Cl)cc2)c1 | 4.9
35 | Cc1cccc(C(=O)Nc2ccc(S(=O)(=O)NC(=O)[C@@H](N)CC(C)C)cc2)c1 | 59.7
36 | NS(=O)(=O)c1ccc(NC(=S)NC(=O)COc2ccc(Br)cc2Cl)cc1 | 174
37 | CC(C)C[C@H](N)C(=O)NS(=O)(=O)c1cccc(NC(=O)c2cccc(Oc3ccccc3)c2)c1 | 8.6
38 | COc1cccc(C(=O)Nc2cccc(S(=O)(=O)NC(=O)[C@@H](N)CC(C)C)c2)c1 | 2.4
39 | CC(C)C[C@H](N)C(=O)NS(=O)(=O)c1cccc(NC(=O)c2ccc(O)cc2)c1 | 0.3
40 | CC(C)C[C@H](N)C(=O)NS(=O)(=O)c1cccc(NC(=O)c2ccc(Br)cc2)c1 | 5.2
41 | Cc1cccc(C(=O)Nc2cccc(S(=O)(=O)NC(=O)[C@@H](N)CC(C)C)c2)c1 | 9.5
42 | CC(C)C[C@H](N)C(=O)NS(=O)(=O)c1cccc(NC(=O)c2cccs2)c1 | 6.2
43 | CC(C)C[C@H](N)C(=O)NS(=O)(=O)c1ccc(NC(=O)c2ccc([N+](=O)[O-])cc2)cc1 | 32.7
